Assays:
[1] = target: Nitric oxide synthase 1 (Rattus norvegicus) (UniProt P29476); test: Percentage inhibition of rat striatal neural nitric oxide synthase (nNOS) activity at 1 mM by quantifying L-[3H]citrulline production
In short: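 Striatal homogenate was made in pH 7.6 Tris buffer with DTT and protease inhibitors, then spun 1000g for 5 min. Supernatant was incubated with 25 mM Tris, 1 mM DTT, 30 μM H4-biopterin, 10 μM FAD, 0.1 mM CaCl2, 10 μM L-arginine plus 50 nM L-[3H]-arginine, 0.75 mM NADPH and compound at 1 mM final in DMSO, 37 °C, 30 min. L-[3H]-citrulline separated on Dowex-50W and counted. NADPH-free blank subtracted. Three experiments in triplicate.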

[2] = target: Kynurenine 3-monooxygenase (Rattus norvegicus) (UniProt O88867); test: Percent activity of rat striatal kynurenine 3-hydroxylase (KYN3OH) activity at 1 mM by quantifying 3-hydroxykynurenine production
Kynurenine 3-monooxygenase (Rattus norvegicus), sequence (O88867 whole entry, looked up): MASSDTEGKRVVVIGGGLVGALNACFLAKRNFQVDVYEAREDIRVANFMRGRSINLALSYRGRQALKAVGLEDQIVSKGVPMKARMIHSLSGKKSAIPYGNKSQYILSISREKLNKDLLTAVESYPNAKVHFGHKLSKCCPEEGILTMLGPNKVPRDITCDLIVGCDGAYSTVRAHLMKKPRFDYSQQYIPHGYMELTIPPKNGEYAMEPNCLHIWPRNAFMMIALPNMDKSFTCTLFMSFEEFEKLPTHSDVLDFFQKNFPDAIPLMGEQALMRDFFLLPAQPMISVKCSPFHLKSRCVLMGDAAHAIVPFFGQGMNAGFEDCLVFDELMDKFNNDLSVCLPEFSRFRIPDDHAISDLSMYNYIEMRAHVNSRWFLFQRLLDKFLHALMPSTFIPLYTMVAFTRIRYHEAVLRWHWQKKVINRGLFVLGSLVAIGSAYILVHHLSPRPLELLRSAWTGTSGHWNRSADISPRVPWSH

Nitric oxide synthase 1 (Rattus norvegicus), sequence (P29476 whole entry): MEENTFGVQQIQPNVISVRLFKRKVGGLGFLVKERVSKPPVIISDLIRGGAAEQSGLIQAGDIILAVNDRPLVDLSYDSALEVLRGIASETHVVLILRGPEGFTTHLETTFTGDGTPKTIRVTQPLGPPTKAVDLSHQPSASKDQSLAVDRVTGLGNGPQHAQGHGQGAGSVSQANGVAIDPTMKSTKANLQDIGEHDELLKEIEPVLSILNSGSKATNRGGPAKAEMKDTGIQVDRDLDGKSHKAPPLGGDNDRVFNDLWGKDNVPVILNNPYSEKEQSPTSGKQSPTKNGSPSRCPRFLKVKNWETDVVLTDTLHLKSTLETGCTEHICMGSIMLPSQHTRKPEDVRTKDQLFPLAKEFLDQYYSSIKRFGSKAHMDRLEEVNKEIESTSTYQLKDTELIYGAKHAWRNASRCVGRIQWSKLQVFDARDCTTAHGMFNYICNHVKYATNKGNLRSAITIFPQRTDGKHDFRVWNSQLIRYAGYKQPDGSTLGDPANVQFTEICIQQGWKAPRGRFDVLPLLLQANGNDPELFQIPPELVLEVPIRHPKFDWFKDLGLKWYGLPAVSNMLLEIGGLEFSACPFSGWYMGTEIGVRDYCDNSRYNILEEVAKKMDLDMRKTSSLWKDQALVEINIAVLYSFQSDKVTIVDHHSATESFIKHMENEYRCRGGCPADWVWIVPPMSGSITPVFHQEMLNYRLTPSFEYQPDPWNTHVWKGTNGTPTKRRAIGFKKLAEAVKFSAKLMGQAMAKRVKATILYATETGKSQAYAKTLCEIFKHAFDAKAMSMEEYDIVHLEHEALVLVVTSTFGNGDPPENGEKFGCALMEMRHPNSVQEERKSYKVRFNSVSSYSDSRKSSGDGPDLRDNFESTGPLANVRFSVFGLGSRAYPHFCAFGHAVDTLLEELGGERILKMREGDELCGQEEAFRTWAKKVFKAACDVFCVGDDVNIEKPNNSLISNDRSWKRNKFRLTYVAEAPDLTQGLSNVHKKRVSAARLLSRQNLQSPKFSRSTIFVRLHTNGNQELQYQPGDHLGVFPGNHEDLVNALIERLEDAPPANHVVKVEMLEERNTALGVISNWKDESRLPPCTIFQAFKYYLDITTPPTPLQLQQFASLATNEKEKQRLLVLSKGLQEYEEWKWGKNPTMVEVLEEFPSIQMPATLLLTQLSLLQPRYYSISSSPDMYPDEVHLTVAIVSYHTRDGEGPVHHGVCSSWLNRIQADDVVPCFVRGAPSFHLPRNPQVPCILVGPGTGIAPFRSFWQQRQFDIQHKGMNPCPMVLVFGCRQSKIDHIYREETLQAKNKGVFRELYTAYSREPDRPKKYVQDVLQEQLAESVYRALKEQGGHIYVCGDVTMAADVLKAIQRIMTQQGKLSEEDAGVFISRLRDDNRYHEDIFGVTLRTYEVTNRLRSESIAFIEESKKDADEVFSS

inhibition [1] [%]	% activity [2] [%]	Compound
31.7	–	CC(=O)NCCC(=O)c1cc(Cl)ccc1N
45	96.3	COc1ccc(N)c(C(=O)CCNC(=O)C2CCCC2)c1
40.4	99.9	COc1ccc(N)c(C(=O)CCNC(=O)C2CC2)c1
48.2	99.6	COc1ccc(N)c(C(=O)CCNC(=O)C2CCCCC2)c1
42.8	–	CCCC(=O)NCCC(=O)c1cc(OC)ccc1N
65.4	102	COc1ccc(N)c(C(=O)CCNC(C)=O)c1
46.5	97.2	COc1ccc(N)c(C(=O)CCNC(=O)c2ccccc2)c1
50.9	99.4	CCC(=O)NCCC(=O)c1cc(OC)ccc1N
39.6	97.2	CCCCC(=O)NCCC(=O)c1cc(OC)ccc1N
23.3	–	Nc1ccc(Cl)cc1C(=O)CCNC(=O)C1CC1
21.7	–	Nc1ccc(Cl)cc1C(=O)CCNC(=O)c1ccccc1
33.7	92.2	COc1ccc(N)c(C(=O)CCNC(=O)C2CCC2)c1

Reference: ChEMBL document CHEMBL1140421, “Kynurenamines as neural nitric oxide synthase inhibitors” (J Med Chem, 2005)
